Several values for one entry are separate records, joined by “and”; a condition that tells them apart may be missing. Identical values can stand only once.
Tested on: U2OS
Experiment: Multiplex assay against U2OS
Format: toxicity, cell-based
Conditions: human
Method in brief: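 Imaging took place on a CQ1 microscope at 37°C and 5% CO2 once compound had been added to live cells stained at seeding with Hoechst33342, BioTracker Green Microtubule Cytoskeleton Dye, MitoTracker Red and Annexin V Alexa Fluor 680. CellPathfinder machine-learning gating classed cells as Hoechst high-intensity objects or normal cells, classed normal cells as having healthy, pyknosed or fragmented nuclei, and classed pyknosed cells as mitotic or apoptotic. Tubulin, mitochondrial-mass and membrane-permeability phenotypes are per cents of the healthy-nucleus cells.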

[1] = 12 h, 1 µM, compound concentration 1 uM
[2] = 12 h, 10 µM, compound concentration 10 uM
[3] = 24 h, 1 µM, compound concentration 1 uM
[4] = 24 h, 10 µM, compound concentration 10 uM
[5] = 48 h, 1 µM, compound concentration 1 uM
[6] = 48 h, 10 µM, compound concentration 10 uM

Question: Which results are given for `CN1C[C@H](C(=O)N[C@]2(C)O[C@@]3(O)[C@@H]4CCCN4C(=O)[C@H](Cc4ccccc4)N3C2=O)C[C@@H]2c3cccc4[nH]cc(c34)C[C@H]21.CS(=O)(=O)O` [DIHYDROERGOTAMINE MESYLATE]?
Answer: Population Apoptotic (%) [1]: 82% and 84%; Population Fragmented Nuclei (%) [1]: 24% and 23%; Population Healthy Nuclei (%) [1]: 65% and 63%; Population Hoechst High Intensity Objects (%) [1]: 1%; Population Membrane Permeable-Phenotype (%) [1]: 6% and 14%; Population Mitochondria Different-Phenotype (%) [1]: 2% and 1%; Population Mitotic Cells (%) [1]: 17% and 15%; Population Normal (%) [1]: 98%; Population Pyknosed Nuclei (%) [1]: 10% and 13%; Population Tubulin-Different-Phenotype (%) [1]: 2% and 7%; Total Cell Count [1]: 233 and 101; Population Apoptotic (%) [2]: 71% and 100%; Population Fragmented Nuclei (%) [2]: 19%; Population Healthy Nuclei (%) [2]: 73% and 77%; Population Hoechst High Intensity Objects (%) [2]: 2% and 1%; Population Membrane Permeable-Phenotype (%) [2]: 5%; Population Mitochondria Different-Phenotype (%) [2]: 1% and 0%; Population Normal (%) [2]: 97% and 98%; Population Pyknosed Nuclei (%) [2]: 7% and 2%; Population Tubulin-Different-Phenotype (%) [2]: 3% and 0%; Total Cell Count [2]: 298 and 144; Population Apoptotic (%) [3]: 89% and 100%; Population Fragmented Nuclei (%) [3]: 23% and 21%; Population Healthy Nuclei (%) [3]: 67% and 65%; Population Hoechst High Intensity Objects (%) [3]: 0% and 1%; Population Membrane Permeable-Phenotype (%) [3]: 2% and 8%; Population Mitochondria Different-Phenotype (%) [3]: 0% and 2%; Population Mitotic Cells (%) [3]: 10% and 0%; Population Normal (%) [3]: 99% and 98%; Population Pyknosed Nuclei (%) [3]: 9% and 13%; Population Tubulin-Different-Phenotype (%) [3]: 2% and 4%; Total Cell Count [3]: 307 and 132; Population Apoptotic (%) [4]: 88% and 92%; Population Fragmented Nuclei (%) [4]: 18% and 16%; Population Healthy Nuclei (%) [4]: 73% and 75%; Population Hoechst High Intensity Objects (%) [4]: 1%; Population Membrane Permeable-Phenotype (%) [4]: 4%; Population Mitochondria Different-Phenotype (%) [4]: 2%; Population Mitotic Cells (%) [4]: 11% and 7%; Population Normal (%) [4]: 98%; Population Pyknosed Nuclei (%) [4]: 8%; Population Tubulin-Different-Phenotype (%) [4]: 2% and 1%; Total Cell Count [4]: 337 and 163; Population Apoptotic (%) [5]: 80% and 90%; Population Fragmented Nuclei (%) [5]: 14% and 11%; Population Healthy Nuclei (%) [5]: 78% and 76%; Population Hoechst High Intensity Objects (%) [5]: 2% and 1%; Population Membrane Permeable-Phenotype (%) [5]: 2% and 6%; Population Mitochondria Different-Phenotype (%) [5]: 2%; Population Mitotic Cells (%) [5]: 19% and 10%; Population Normal (%) [5]: 97% and 98%; Population Pyknosed Nuclei (%) [5]: 7% and 11%; Population Tubulin-Different-Phenotype (%) [5]: 1% and 4%; Total Cell Count [5]: 427 and 173; Population Apoptotic (%) [6]: 95% and 100%; Population Fragmented Nuclei (%) [6]: 14% and 19%; Population Healthy Nuclei (%) [6]: 75% and 72%; Population Hoechst High Intensity Objects (%) [6]: 3%; Population Membrane Permeable-Phenotype (%) [6]: 7% and 3%; Population Mitochondria Different-Phenotype (%) [6]: 3% and 1%; Population Mitotic Cells (%) [6]: 4% and 0%; Population Normal (%) [6]: 96%; Population Pyknosed Nuclei (%) [6]: 9% and 8%; Population Tubulin-Different-Phenotype (%) [6]: 3% and 2%; Total Cell Count [6]: 452 and 217

Question: What does the source list for `Cc1c(CC(=O)O)c2cccnc2n1Cc1ccc(S(C)(=O)=O)cc1C(F)(F)F` [FEVIPIPRANT]?
Answer: Population Apoptotic (%) [1]: 80% and 50%; Population Fragmented Nuclei (%) [1]: 25% and 22%; Population Healthy Nuclei (%) [1]: 64% and 72%; Population Hoechst High Intensity Objects (%) [1]: 1%; Population Membrane Permeable-Phenotype (%) [1]: 2% and 8%; Population Mitochondria Different-Phenotype (%) [1]: 2% and 1%; Population Mitotic Cells (%) [1]: 19% and 50%; Population Normal (%) [1]: 98%; Population Pyknosed Nuclei (%) [1]: 9% and 5%; Population Tubulin-Different-Phenotype (%) [1]: 0% and 9%; Total Cell Count [1]: 224 and 118; Population Apoptotic (%) [2]: 90% and 100%; Population Fragmented Nuclei (%) [2]: 27% and 22%; Population Healthy Nuclei (%) [2]: 65% and 73%; Population Hoechst High Intensity Objects (%) [2]: 2% and 0%; Population Membrane Permeable-Phenotype (%) [2]: 3% and 8%; Population Mitochondria Different-Phenotype (%) [2]: 0% and 3%; Population Mitotic Cells (%) [2]: 9% and 0%; Population Normal (%) [2]: 97% and 99%; Population Pyknosed Nuclei (%) [2]: 7% and 3%; Population Tubulin-Different-Phenotype (%) [2]: 1% and 4%; Total Cell Count [2]: 287 and 116; Population Apoptotic (%) [3]: 80% and 66%; Population Fragmented Nuclei (%) [3]: 20% and 17%; Population Healthy Nuclei (%) [3]: 71% and 74%; Population Hoechst High Intensity Objects (%) [3]: 2% and 0%; Population Membrane Permeable-Phenotype (%) [3]: 1% and 9%; Population Mitochondria Different-Phenotype (%) [3]: 3% and 0%; Population Mitotic Cells (%) [3]: 20% and 33%; Population Normal (%) [3]: 97% and 100%; Population Pyknosed Nuclei (%) [3]: 8%; Population Tubulin-Different-Phenotype (%) [3]: 1% and 10%; Total Cell Count [3]: 256 and 145; Population Apoptotic (%) [4]: 96% and 100%; Population Fragmented Nuclei (%) [4]: 20% and 12%; Population Healthy Nuclei (%) [4]: 70% and 78%; Population Hoechst High Intensity Objects (%) [4]: 0% and 1%; Population Membrane Permeable-Phenotype (%) [4]: 5% and 8%; Population Mitochondria Different-Phenotype (%) [4]: 3% and 2%; Population Mitotic Cells (%) [4]: 3% and 0%; Population Normal (%) [4]: 99% and 98%; Population Pyknosed Nuclei (%) [4]: 8%; Population Tubulin-Different-Phenotype (%) [4]: 3%; Total Cell Count [4]: 326 and 119; Population Apoptotic (%) [5]: 65% and 90%; Population Fragmented Nuclei (%) [5]: 18% and 20%; Population Healthy Nuclei (%) [5]: 71% and 67%; Population Hoechst High Intensity Objects (%) [5]: 2%; Population Membrane Permeable-Phenotype (%) [5]: 4% and 8%; Population Mitochondria Different-Phenotype (%) [5]: 3% and 5%; Population Normal (%) [5]: 97%; Population Pyknosed Nuclei (%) [5]: 10% and 12%; Population Tubulin-Different-Phenotype (%) [5]: 2% and 9%; Total Cell Count [5]: 379 and 187; Population Apoptotic (%) [6]: 91% and 100%; Population Fragmented Nuclei (%) [6]: 17% and 15%; Population Healthy Nuclei (%) [6]: 73% and 76%; Population Hoechst High Intensity Objects (%) [6]: 1% and 3%; Population Membrane Permeable-Phenotype (%) [6]: 4% and 5%; Population Mitochondria Different-Phenotype (%) [6]: 3% and 1%; Population Mitotic Cells (%) [6]: 8% and 0%; Population Normal (%) [6]: 98% and 96%; Population Pyknosed Nuclei (%) [6]: 8%; Population Tubulin-Different-Phenotype (%) [6]: 3%; Total Cell Count [6]: 408 and 158
